# Experimental data: ChEMBL document CHEMBL1126882, “Orally active central dopamine and serotonin receptor ligands: 5-, 6-, 7-, and 8-[[trifluoromethyl)sulfonyl]oxy]-2-(di-n-propylamino)tetralins and the formation of active metabolites in vivo” (J Med Chem, 1993)
# Calls of active or inactive are those of the source. The rule behind the calls is not given here.
# Experiments:
# [1] = biological target: T1, 5-hydroxytryptamine receptor 1A (Rattus norvegicus, UniProt P19327); assay: Binding affinity against 5-hydroxytryptamine 1A receptor in homogenated rat brain tissue, using by [3H]8-OH-DPAT as radioligand; assay type: tissue-based
# T1 sequence (P19327 whole entry): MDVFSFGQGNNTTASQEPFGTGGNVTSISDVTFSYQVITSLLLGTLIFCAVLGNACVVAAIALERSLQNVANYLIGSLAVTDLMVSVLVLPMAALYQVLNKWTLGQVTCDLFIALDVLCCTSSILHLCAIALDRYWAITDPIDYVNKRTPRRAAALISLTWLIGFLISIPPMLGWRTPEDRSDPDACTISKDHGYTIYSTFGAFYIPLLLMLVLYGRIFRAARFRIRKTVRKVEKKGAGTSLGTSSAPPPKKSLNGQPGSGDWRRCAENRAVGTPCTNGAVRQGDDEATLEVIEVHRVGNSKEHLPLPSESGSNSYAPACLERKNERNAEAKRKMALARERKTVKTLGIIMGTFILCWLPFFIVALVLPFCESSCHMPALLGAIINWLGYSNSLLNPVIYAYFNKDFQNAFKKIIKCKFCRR
# Procedure, shortened: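 Rat brain homogenate was washed and preincubated in 50 mM Tris (pH 8.0) containing NaCl, CaCl2 and MgCl2, plus 10 μM pargyline. Nonspecific binding was defined with 10 μM 5-HT. Six drug concentrations (10⁻⁴-10⁻⁹ M) were tested, triplicate or single run. IC50 came from a semilog plot with linear regression.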
# Rattus norvegicus [2] = species: Rattus norvegicus; assay: DA agonist induced behavior was charecterised by increased locomotion, sniffing and licking.+ indicates low intensity of behavioral effect; assay type: functional, organism-based
# Procedure, shortened: (§1)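 Male Sprague-Dawley rats (200-300 g) given reserpine 5 mg/kg sc in the neck 18 h before testing. The test compound, in 0.9% saline, was given sc in the neck (n = 4-5). Rats were placed singly in photocell motility meters right after dosing. Counts were recorded over 30 min, alongside gross behavioural observation of 5-HT and DA signs. Statistics: ANOVA with Fischer's PLSD versus reserpine controls.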
# Rattus norvegicus [3] = assay: Effective dose for half-maximal decrease in the accumulation of 5-hydroxytryptophan (5-HTP) in reserpinized rat brain striatal area by sc administration; Inactive; assay type: functional, organism-based
# Procedure, shortened: (§2)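 Male Sprague-Dawley rats (200-300 g) got reserpine 5 mg/kg sc 18 h before. The test drug (saline) was given sc or po (po rats fasted 18 h), with NSD 1015, 30 min before decapitation. DOPA and 5-HTP in limbic, striatal and hemispheral tissue were measured by HPLC-ED. ED50 (half-maximal decrease) was taken from 4-6-dose curves, with deviation estimated graphically from SEM.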
# [4] = biological target: T2, Dopamine receptor (Rattus norvegicus) (UniProt P25115+P19020+P30729+P18901+P61169); assay: Effective dose for half-maximal decrease in the accumulation of DOPA in reserpinized rat brain limbic area by sc administration; assay type: functional, organism-based; procedure, shortened: as §2
# Rattus norvegicus [5] = assay: Effective dose for half-maximal decrease in the accumulation of 5-hydroxytryptophan (5-HTP) in reserpinized rat brain limbic area by sc administration; Inactive; assay type: functional, organism-based; procedure, shortened: as §2
# Rattus norvegicus [6] = assay: Effective dose for half-maximal decrease in the accumulation of 5-hydroxytryptophan (5-HTP) in reserpinized rat brain hemispheral area by sc administration; Inactive; assay type: functional, organism-based; procedure, shortened: as §2
# Rattus norvegicus [7] = assay: post-synaptic agonistic effects by increase in locomotor activity at the dose of 1.0 umol/kg, sc in reserpinized rat; assay type: functional; procedure, shortened: as §1
# [8] = biological target: T2, Dopamine receptor (Rattus norvegicus); assay: (§3) Effective dose for half-maximal decrease in the accumulation of DOPA in reserpinized rat brain hemispheral area by sc administration; Inactive; assay type: functional, organism-based; procedure, shortened: as §2
# [9] = biological target: T2, Dopamine receptor (Rattus norvegicus); assay: Effective dose for half-maximal decrease in the accumulation of DOPA in reserpinized rat brain striatal area by sc administration; assay type: functional, organism-based; procedure, shortened: as §2
# Rattus norvegicus [10] = assay: post-synaptic agonistic effects by increase in locomotor activity at the dose of 50 umol/kg, sc in reserpinized rat; assay type: functional
# [11] = biological target: T2, Dopamine receptor (Rattus norvegicus); assay: Effective dose for half-maximal decrease in the accumulation of DOPA in reserpinized rat brain limbic area by po administration; assay type: functional, organism-based; procedure, shortened: as §2
# D(2) dopamine receptor [12] = biological target: T3, D(2) dopamine receptor (Rattus norvegicus, UniProt P61169); assay: Binding affinity against dopamine receptor D2 in homogenated rat brain tissue, using by ([3H]N00437) as radioligand; assay type: tissue-based
# Procedure, shortened: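 Striata from male Wistar rats were washed in Tris (pH 7.5) containing EDTA, KCl and CaCl2. Tissue (1.25 mg original) was incubated with 0.2 nM [3H]-N-0437 (final) for 90 min at 25 °C, then filtered and counted by scintillation. Nonspecific binding was defined with 1 μM 6,7-ADTN. IC50 was read from a hand-fitted sigmoid curve, in triplicate.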
# Rattus norvegicus [13] = assay: Effective dose for half-maximal decrease in the accumulation of 5-hydroxytryptophan (5-HTP) in reserpinized rat brain hemispheral area by sc administration; Partial response at the highest dose tested; assay type: functional, organism-based; procedure, shortened: as §2
# Rattus norvegicus [14] = assay: Effective dose for half-maximal decrease in the accumulation of 5-hydroxytryptophan (5-HTP) in reserpinized rat brain striatal area by sc administration; Partial response at the highest dose tested; assay type: functional, organism-based; procedure, shortened: as §2
# [15] = (§4) Effective dose for half-maximal decrease in the accumulation of 5-hydroxytryptophan (5-HTP) in reserpinized rat brain limbic area by po administration; assay type: functional; procedure, shortened: as §2
# D(2) dopamine receptor [16] = biological target: T3, D(2) dopamine receptor; assay: Binding affinity against dopamine receptor D2 in rat brain tissue using [3H]spiperone; assay type: tissue-based
# Procedure, shortened: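 Rat striatal membranes were prepared in 50 mM potassium phosphate (pH 7.4). They were incubated with 0.5 nM [3H]spiperone (3 mg original tissue) for 10 min at 37 °C. Specific binding was defined with 10 μM 6,7-ADTN. Six drug concentrations (10⁻⁴-10⁻⁹ M) were tested, in triplicate or in a single experiment.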
# Rattus norvegicus [17] = assay: Effective dose for half-maximal decrease in the accumulation of 5-hydroxytryptophan (5-HTP) in reserpinized rat brain striatal area by po administration; Partial response at the highest dose tested; assay type: functional, organism-based; procedure, shortened: as §2
# [18] = Area under curve ratio was determined (po/iv); assay type: functional
# Procedure, shortened: (§5)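 Male Sprague-Dawley rats (300 g) with arterial catheters were dosed 24 h after surgery. Doses: 40 μmol/kg po by gavage and 5 μmol/kg iv, or 20 po and 1 iv. Po rats were fasted 18 h. Blood was sampled from 5 min to 12 h and measured by GC-MS after extraction at pH 11 against an internal standard, samples in duplicate. AUC po/iv came from n = 4 per route. Half-life was read graphically from the oral elimination phase.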
# Rattus norvegicus [19] = species: Rattus norvegicus; assay: DA agonist induced behavior was charecterised by increased locomotion, sniffing and licking.++ indicates high intensity of behavioral effect; assay type: functional, organism-based; procedure, shortened: as §1
# [20] = biological target: T2, Dopamine receptor (Rattus norvegicus); assay: Effective dose for half-maximal decrease in the accumulation of DOPA in reserpinized rat brain hemispheral area by sc administration; Partial response at the highest dose tested; assay type: functional, organism-based; procedure, shortened: as §2
# [21] = Half-lives were estimated from the elimination phase of the blood conc-time curve after oral administration; assay type: ADME, organism-based; conditions: whole blood; procedure, shortened: as §5
# [22] = biological target: T2, Dopamine receptor (Rattus norvegicus); assay: Effective dose for half-maximal decrease in the accumulation of DOPA in reserpinized rat brain striatal area by po administration; assay type: functional, organism-based; procedure, shortened: as §2
# [23] = (§6) Effective dose for half-maximal decrease in the accumulation of 5-hydroxytryptophan (5-HTP) in reserpinized rat brain hemispheral area by po administration; assay type: functional; procedure, shortened: as §2
# Rattus norvegicus [24] = assay: Effective dose for half-maximal decrease in the accumulation of 5-hydroxytryptophan (5-HTP) in reserpinized rat brain limbic area by sc administration; partial response at the highest dose tested; assay type: functional, organism-based; procedure, shortened: as §2
# [25] = (§7) Effective dose for half-maximal decrease in the accumulation of 5-hydroxytryptophan (5-HTP) in reserpinized rat brain striatal area by sc administration; assay type: functional; procedure, shortened: as §2
# [26] = biological target: T2, Dopamine receptor (Rattus norvegicus); assay: Effective dose for half-maximal decrease in the accumulation of DOPA in reserpinized rat brain hemispheral area by sc administration; partial response at the highest dose tested; assay type: functional, organism-based; procedure, shortened: as §2
# Rattus norvegicus [27] = assay: post-synaptic agonistic effects by increase in locomotor activity at the dose of 50 umol/kg, sc in reserpinized rat (p<0.005); assay type: functional
# [28] = (§8) Effective dose for half-maximal decrease in the accumulation of 5-hydroxytryptophan (5-HTP) in reserpinized rat brain hemispheral area by sc administration; assay type: functional; procedure, shortened: as §2
# [29] = (§9) Effective dose for half-maximal decrease in the accumulation of 5-hydroxytryptophan (5-HTP) in reserpinized rat brain striatal area by po administration; assay type: functional; procedure, shortened: as §2
# [30] = biological target: T2, Dopamine receptor (Rattus norvegicus); assay: Effective dose for half-maximal decrease in the accumulation of DOPA in reserpinized rat brain hemispheral area by po administration; assay type: functional, organism-based; procedure, shortened: as §2
# Rattus norvegicus [31] = assay: Effective dose for half-maximal decrease in the accumulation of DOPA in reserpinized rat brain striatal area by po administration; Partial response at the highest dose tested; assay type: functional, organism-based; procedure, shortened: as §2
# Rattus norvegicus [32] = assay: as §9; assay type: functional; procedure, shortened: as §2
# Rattus norvegicus [33] = assay: Effective dose for half-maximal decrease in the accumulation of DOPA in reserpinized rat brain limbic area by sc administration; Inactive; assay type: functional, organism-based; procedure, shortened: as §2
# Rattus norvegicus [34] = assay: as §4; assay type: functional; procedure, shortened: as §2
# Rattus norvegicus [35] = assay: Effective dose for half-maximal decrease in the accumulation of 5-hydroxytryptophan (5-HTP) in reserpinized rat brain limbic area by sc administration; assay type: functional; procedure, shortened: as §2
# Rattus norvegicus [36] = assay: as §7; assay type: functional; procedure, shortened: as §2
# Rattus norvegicus [37] = assay: as §3; assay type: functional, organism-based; procedure, shortened: as §2
# Rattus norvegicus [38] = assay: post-synaptic agonistic effects by increase in locomotor activity at the dose of 0.2 umol/kg, sc in reserpinized rat (p<0.005); assay type: functional; procedure, shortened: as §1
# Rattus norvegicus [39] = assay: Effective dose for half-maximal decrease in the accumulation of DOPA in reserpinized rat brain limbic area by po administration; Partial response at the highest dose tested; assay type: functional, organism-based; procedure, shortened: as §2
# Rattus norvegicus [40] = assay: Effective dose for half-maximal decrease in the accumulation of DOPA in reserpinized rat brain striatal area by sc administration; Inactive; assay type: functional, organism-based; procedure, shortened: as §2
# Rattus norvegicus [41] = assay: as §8; assay type: functional; procedure, shortened: as §2
# Rattus norvegicus [42] = assay: as §6; assay type: functional; procedure, shortened: as §2
# T3 sequence (P61169 whole entry): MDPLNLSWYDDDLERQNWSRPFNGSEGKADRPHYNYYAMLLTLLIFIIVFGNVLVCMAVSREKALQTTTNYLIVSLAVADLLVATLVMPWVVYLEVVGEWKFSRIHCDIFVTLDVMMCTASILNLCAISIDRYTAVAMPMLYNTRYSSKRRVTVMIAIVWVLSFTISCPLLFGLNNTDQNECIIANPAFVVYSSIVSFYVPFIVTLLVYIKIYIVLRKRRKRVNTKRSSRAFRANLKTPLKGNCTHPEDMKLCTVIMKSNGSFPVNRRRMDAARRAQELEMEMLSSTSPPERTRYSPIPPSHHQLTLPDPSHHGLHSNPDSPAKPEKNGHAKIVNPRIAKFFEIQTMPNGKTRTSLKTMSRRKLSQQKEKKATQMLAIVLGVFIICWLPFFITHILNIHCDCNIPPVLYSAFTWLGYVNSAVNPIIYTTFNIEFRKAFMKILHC
Compound,Ki [1] [nM],ED50 (Rattus norvegicus [3]),ED50 [4] [µmol/kg],ED50 (Rattus norvegicus [5]),ED50 (Rattus norvegicus [6]),ED50 [8],ED50 [9] [µmol/kg],ED50 [11] [µmol/kg],Ki (D(2) dopamine receptor [12]) [nM],ED50 [15] [µmol/kg],Ki (D(2) dopamine receptor [16]) [nM],ED50 [22] [µmol/kg],ED50 [23] [µmol/kg],further results
CCCN(CCC)C1CCc2ccc(O)cc2C1 (centres undefined),2800,inactive,0.03,inactive,inactive,inactive,0.03,–,–,–,–,–,–,Behavioral observation (Rattus norvegicus [2]): Partially active; Counts/30 (Rattus norvegicus [7]): 160 counts/30 min
CCCN(CCC)C1CCc2c(cccc2OS(=O)(=O)C(F)(F)F)C1 (centres undefined),160,–,0.4,inactive,–,–,0.5,6.2,28,3,64,7.9,5.4,Counts/30 min (Rattus norvegicus [10]): 170; ED50 (Rattus norvegicus [13]): Weak activity; ED50 (Rattus norvegicus [14]): Weak activity; ED50 (Rattus norvegicus [17]): Weak activity; Ratio [18]: 8.5; Behavioral observation (Rattus norvegicus [19]): Active; ED50 [20]: Weak activity; half-life [21]: 1.5 h
CCCN(CCC)C1CCc2ccc(OS(=O)(=O)C(F)(F)F)cc2C1 (centres undefined),360,–,1.6,–,–,–,0.4,–,150,–,1300,–,–,ED50 (Rattus norvegicus [24]): Weak activity; ED50 [25]: 34 µmol/kg; ED50 [26]: Weak activity; Counts/30 (Rattus norvegicus [27]): 170 min; ED50 [28]: 27 µmol/kg
CCCN(CCC)C1CCc2c(cccc2OC)C1 (centres undefined),440,inactive,0.01,inactive,inactive,inactive,0.02,0.2,–,0.4,100,0.2,0.3,ED50 [29]: 0.5 µmol/kg; ED50 [30]: 0.3 µmol/kg
CCCN(CCC)C1CCc2cccc(O)c2C1 (centres undefined) [8-OH-DPAT],–,–,–,–,–,–,–,–,–,–,–,–,–,ED50 (Rattus norvegicus [31]): Weak activity; ED50 (Rattus norvegicus [32]): 7.9 µmol/kg; ED50 (Rattus norvegicus [33]): inactive; ED50 (Rattus norvegicus [34]): 3 µmol/kg; ED50 (Rattus norvegicus [35]): 0.05 µmol/kg; ED50 (Rattus norvegicus [36]): 0.04 µmol/kg; ED50 (Rattus norvegicus [37]): inactive; Counts/30 (Rattus norvegicus [38]): 66 counts/30 min; ED50 (Rattus norvegicus [39]): Weak activity; half-life ([21]; rat): 1.2 h; ED50 (Rattus norvegicus [40]): inactive; ED50 (Rattus norvegicus [41]): 0.07 µmol/kg; ED50 (Rattus norvegicus [42]): 7.6 µmol/kg
